In data set [1] the test system is Liver microsome. Put plainly: Drug level in human liver microsomes treated with [14C]BIIB021 at 10 uM […] by LC-RAM-MS analysis in presence of anti-CYP2C19 monoclonal antibody. It is filed as ADME. The conditions noted are these: 1.5 h.
For data set [2], the system named is Liver microsome. Put plainly: Drug level in human liver microsomes treated with [14C]BIIB021 at 10 uM after 90 mins by LC-RAM-MS analysis in presence of anti-CYP3A4 monoclonal antibody. It is filed as ADME. The conditions noted are these: 1.5 h. Background: Liver microsomes are vesicles of endoplasmic reticulum, rich in cytochrome P450 enzymes.
Data set [3] has as its system Liver microsome. Put plainly: Drug level in human liver microsomes treated with [14C]BIIB021 at 10 uM […] by LC-RAM-MS analysis in presence of anti-CYP1A2 monoclonal antibody. Format: ADME. To be noted: 1.5 h.
Data set [4] has as its system Liver microsome. Put plainly: Drug level in human liver microsomes treated with [14C]BIIB021 at 10 uM after 90 mins by LC-RAM-MS analysis in presence of anti-CYP2A6 monoclonal antibody. Format: ADME. The conditions noted are these: 1.5 h.
Data set [5] concerns Liver microsome. Put plainly: Drug level in human liver microsomes treated with [14C]BIIB021 at 10 uM after 90 mins by LC-RAM-MS analysis in presence of anti-CYP2B6 monoclonal antibody. Format: ADME. To be noted: 1.5 h.
The test system of data set [6] is Liver microsome. Put plainly: Drug level in human liver microsomes treated with [14C]BIIB021 at 10 uM after 90 mins by LC-RAM-MS analysis in presence of anti-CYP2D6 monoclonal antibody. To be noted: 1.5 h. Format: ADME.
Data set [7] concerns Liver microsome. Put plainly: Drug level in human liver microsomes treated with [14C]BIIB021 at 10 uM […] by LC-RAM-MS analysis in presence of anti-CYP2E1 monoclonal antibody. The conditions noted are these: 1.5 h. It is filed as ADME.
Data set [8] is described as follows: Drug level in human liver cytosol treated with [14C]BIIB021 at 10 uM after 30 mins by LC-RAM-MS analysis. Format: ADME, tissue-based. The conditions noted are these: 0.5 h. In outline: (§1)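 Human liver cytosol (1 mg/mL protein) incubated with 10 µM [14C]BIIB021 (0.5 µCi/mL) in 100 mM phosphate buffer, pH 7.4, for 30 min. Reaction quenched with ice-cold acetonitrile, then centrifuged 10 min at 4°C, and supernatant analysed by LC-MS. Where used, inhibitors (isovanillin 100 µM, menadione 100 µM, allopurinol 100 µM, raloxifene 50 µM) were preincubated in cytosol 10 min at 37°C before substrate addition.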

Data set [9] is described as follows: Drug level in human liver cytosol treated with [14C]BIIB021 at 10 uM after 30 mins by LC-RAM-MS analysis in presence of xanthine oxidase inhibitor allopurinol. It is filed as ADME, tissue-based. To be noted: 0.5 h. The essentials:
as §1

Another data set addresses CYP3A4 (Homo sapiens, UniProt P08684). Put plainly: Drug metabolism assessed as unchanged drug level in baculovirus-infected Sf9 cell microsomes expressing human recombinant CYP3A4 at 10 uM after 30 mins by LC-RAM-MS analysis. It is filed as ADME. The conditions noted are these: read-out: Drug metabolism. The essentials: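 Microsomes from baculovirus-infected Sf9 cells expressing recombinant human CYP3A4 with CYP450 reductase (50 pmol/mL) incubated in duplicate with 10 µM [14C]BIIB021 (0.5 µCi/mL) in 100 mM potassium phosphate pH 7.4. Reaction started with 1 mM NADPH (final), run 30 min at 37°C with gentle shaking, stopped with ice-cold acetonitrile containing 0.1% formic acid, centrifuged, and supernatant analysed by LC-MS.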

For data set [10], the system named is Liver microsome. Kind of data set: Drug metabolism in human liver microsomes assessed as CF2246 metabolite formation at 10 uM […] by LC-RAM-MS analysis in presence of anti-CYP2B6 monoclonal antibody. It is filed as ADME. In outline:
(§2)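 All components except substrate and NADPH were preincubated 15 min on ice, then 5 min at 37°C. Substrate and NADPH were added and incubated 60 min at 37°C. Incubations without antibody served as positive controls.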

Data set [11] concerns Liver microsome. Kind of data set: Drug metabolism in human liver microsomes assessed as CF2246 metabolite formation at 10 uM after […] by LC-RAM-MS analysis in presence of anti-CYP2D6 monoclonal antibody. Format: ADME. In outline: as §2
Data set [12] deals with Liver microsome. Kind of data set: Drug metabolism in human liver microsomes assessed as CF2246 metabolite formation at 10 uM after […] by LC-RAM-MS analysis in presence of anti-CYP2E1 monoclonal antibody. It is filed as ADME. In outline:
as §2

The nature of data set [13]: Drug metabolism in human liver cytosol assessed as CF2483 metabolite formation at 10 uM after 30 mins by LC-RAM-MS analysis. Format: ADME, tissue-based. The conditions noted are these: 0.5 h. The essentials:
as §1

The nature of data set [14]: Drug metabolism in human liver cytosol assessed as CF2483 metabolite formation at 10 uM after 30 mins by LC-RAM-MS analysis in presence of xanthine oxidase inhibitor allopurinol. It is filed as ADME. The conditions noted are these: 0.5 h. In outline:
as §1

Data set [15] is described as follows: Drug metabolism in human liver cytosol assessed as CF2483 metabolite formation at 10 uM after 30 mins by LC-RAM-MS analysis in presence of aldehyde oxidase inhibitor isovanillin. Format: ADME. The conditions noted are these: 0.5 h. In outline:
as §1

Data set [16] in a line: Drug metabolism in human liver cytosol assessed as CF2483 metabolite formation at 10 uM after 30 mins by LC-RAM-MS analysis in presence of aldehyde oxidase inhibitor menadione. It is filed as ADME. The conditions noted are these: 0.5 h. The essentials:
as §1

A short description of data set [17]: Drug metabolism in human liver cytosol assessed as CF2483 metabolite formation at 10 uM after 30 mins by LC-RAM-MS analysis in presence of aldehyde oxidase inhibitor raloxifene. It is filed as ADME. To be noted: 0.5 h. In outline:
as §1

The subject of data set [18] is Liver microsome. Put plainly: Drug metabolism in human liver microsomes assessed as CF3785 metabolite formation at 10 uM […] by LC-RAM-MS analysis in presence of anti-CYP1A2 monoclonal antibody. Format: ADME. The essentials: as §2
For data set [19], the system named is Liver microsome. Put plainly: Drug metabolism in human liver microsomes assessed as CF3785 metabolite formation at 10 uM […] by LC-RAM-MS analysis in presence of anti-CYP2A6 monoclonal antibody. It is filed as ADME. The essentials: as §2
Data set [20] has as its system Liver microsome. Kind of data set: Drug metabolism in human liver microsomes assessed as CF3785 metabolite formation at 10 uM […] by LC-RAM-MS analysis in presence of anti-CYP2B6 monoclonal antibody. It is filed as ADME. In outline: as §2
The test system of data set [21] is Liver microsome. Kind of data set: Drug metabolism in human liver microsomes assessed as CF3785 metabolite formation at 10 uM […] by LC-RAM-MS analysis in presence of anti-CYP2D6 monoclonal antibody. It is filed as ADME. The essentials: as §2
Data set [22] has as its system Liver microsome. Kind of data set: Drug metabolism in human liver microsomes assessed as CF3785 metabolite formation at 10 uM […] by LC-RAM-MS analysis in presence of anti-CYP2E1 monoclonal antibody. Format: ADME. In outline: as §2
Data set [23] concerns Liver microsome. Put plainly: Drug metabolism in human liver microsomes assessed as CF2246 metabolite formation at 10 uM […] by LC-RAM-MS analysis in presence of anti-CYP2C19 monoclonal antibody. It is filed as ADME. In outline:
as §2

The subject of data set [24] is Liver microsome. Put plainly: Drug metabolism in human liver microsomes assessed as CF2246 metabolite formation at 10 uM after […] by LC-RAM-MS analysis in presence of anti-CYP3A4 monoclonal antibody. Format: ADME. In outline:
as §2

For data set [25], the system named is Liver microsome. Kind of data set: Drug metabolism in human liver microsomes assessed as CF2246 metabolite formation at 10 uM […] by LC-RAM-MS analysis in presence of anti-CYP1A2 monoclonal antibody. Format: ADME. The essentials:
as §2

Data set [26] concerns Liver microsome. Put plainly: Drug metabolism in human liver microsomes assessed as CF2246 metabolite formation at 10 uM after […] by LC-RAM-MS analysis in presence of anti-CYP2A6 monoclonal antibody. Format: ADME. The essentials: as §2

CYP3A4, sequence (P08684 whole entry): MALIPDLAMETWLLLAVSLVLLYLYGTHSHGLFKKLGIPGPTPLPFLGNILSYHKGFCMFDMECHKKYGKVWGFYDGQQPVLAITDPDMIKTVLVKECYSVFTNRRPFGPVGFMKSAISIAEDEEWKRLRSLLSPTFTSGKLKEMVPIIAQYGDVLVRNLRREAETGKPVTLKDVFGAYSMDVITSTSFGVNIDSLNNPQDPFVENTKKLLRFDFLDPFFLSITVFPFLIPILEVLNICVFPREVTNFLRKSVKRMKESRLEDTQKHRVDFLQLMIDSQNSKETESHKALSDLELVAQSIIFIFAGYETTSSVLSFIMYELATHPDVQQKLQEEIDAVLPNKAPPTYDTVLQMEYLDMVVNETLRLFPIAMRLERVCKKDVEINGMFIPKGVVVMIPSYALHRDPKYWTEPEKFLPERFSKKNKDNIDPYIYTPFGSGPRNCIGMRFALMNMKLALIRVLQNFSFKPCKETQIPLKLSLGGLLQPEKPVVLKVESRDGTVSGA

Regarding `Cc1cnc(Cn2cnc3c(Cl)nc(N)nc32)c(C)c1O`, the Drug metabolism result in the data set with Liver microsome [1], in the data set with Liver microsome [2], with Liver microsome [3], in the data set on Liver microsome [4], with Liver microsome [5] and with Liver microsome [6] was “metabolite_detected” each time. Further, in the data set with Liver microsome [7], the Drug metabolism result was “metabolite_detected”.
Take `COc1c(C)cnc(Cn2c(O)nc3c(Cl)nc(N)nc32)c1C`: the Drug metabolism entry in [8] and in data set [9] was “metabolite_detected” throughout.
For the molecule `COc1c(CO)cnc(Cn2cnc3c(Cl)nc(N)nc32)c1C`, the Drug metabolism entry in the data set with Liver microsome [3], in the data set with Liver microsome [4], in the data set on Liver microsome [5], with Liver microsome [6] and with Liver microsome [7] was “metabolite_detected” in each case.
`COc1c(C)cnc(Cn2[14cH]nc3c(Cl)nc(N)nc32)c1C`: the remaining at 0.5 h, 10 µM on CYP3A4 came to 70%. Moreover, the Drug metabolism result in the data set on Liver microsome [10] was “metabolite_detected”; in the data set on Liver microsome [11] it was “metabolite_detected”; in the data set with Liver microsome [12], “metabolite_detected”; in [13], “metabolite_detected”; in [14] it was “metabolite_detected”; in data set [15], “metabolite_not_detected”. Also, the Drug metabolism entry in [16] is recorded as “metabolite_not_detected”; in data set [17], “metabolite_not_detected”; in the data set on Liver microsome [18], “metabolite_detected”; in the data set with Liver microsome [19], “metabolite_detected”; in the data set on Liver microsome [20] it was “metabolite_detected”; in the data set on Liver microsome [21] it was “metabolite_detected”. Moreover, the Drug metabolism entry in the data set on Liver microsome [22], with Liver microsome [23], with Liver microsome [24], in the data set with Liver microsome [25] and with Liver microsome [26] was “metabolite_detected” in each case.
